CHOP UPR activ = activators of apoptotic arm of unfolded protein response (CHOP); CHO-CHOP luciferase reporter, UPR activation, luminescence; percent of tunicamycin response over DMSO baseline; activation, % at 10 µM; actives 0.34% (n = 330,000); AID 449763;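 active = at 10 µM dose, activation of 40% or more, normalized to positive control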;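 note: 100% = tunicamycin at 10 µg/mL and 0% = DMSO alone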
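System: CHO-CHOP luciferase reporter cell line; amount: 500 cells/well; buffer or medium: F12 medium containing 10% fetal bovine serum; incubation: 6 h compound exposure at 37 °C after overnight seeding; measured by: luciferase luminescence after 10 min with Steady-Glo reagent; evaluation: % reporter activation, DMSO baseline versus tunicamycin full activation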
NR3A LBD binder = modulators (binders) of human NR3A ligand-binding domain. NR3A LBD differential scanning fluorimetry, Tm shift; 0% = protein alone, 100% = glycine-bound protein. actives 2.5% (n = 340,000). Tm shift relative to glycine control, % at 25 µM;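 active = melting temperature shift of at least 10% of the positive control shift, at one fixed dose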
MPTP inh = blocks calcium-induced mitochondrial swelling | isolated mouse mitochondria, Ca2+ swelling absorbance, 30 min | actives 1.4% (n = 360,000) | inhibition, % at 10 µM | AID 602449;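 active = inhibition of 50% or more, scaled per plate between neutral and stimulator controls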;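 note: 0% = DMSO wells given calcium and 100% = 1 mM EGTA wells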
UPR XBP1 act = activators of adaptive arm of unfolded protein response (XBP1). activation, % at 20 µM. CHO-XBP1 luciferase reporter, IRE1-XBP1 UPR activation, luminescence; percent of tunicamycin response, DMSO as zero. AID 463104. actives 0.33% (n = 330,000);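 active = versus positive control, 20 µM dose yields 30% or more activation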;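 note: 100% = tunicamycin at 10 µg/mL and 0% = DMSO only wells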
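Material: CHO cell line with stable XBP1 luciferase reporter; schedule: 16-18 h cell attachment at 37 °C, then 6 h compound exposure; signal: glow luminescence from Steady-Glo reagent; medium: serum-containing F12 medium, 10% FBS; benchmarks: tunicamycin 10 µg/mL and vehicle-only wells; read-out: percent activation relative to tunicamycin reference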
aDG glyco act = increases alpha dystroglycan glycosylation; Pro5-aDG cells, alpha-DG glycosylation AlphaScreen (IIH6); 0% Pro5, 100% B10-LARGE cell signal; AID 624168; activation, % at 10 µM; actives 0.22% (n = 360,000);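 active = activation of at least 8% versus controls, or a plate z-score of at least 8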;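 note: Pro5 are CHO cells carrying HIG-tagged alpha-DG that lacks glycosylation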
CHOP inh = CHOP inhibition in unfolded protein response | CHO-K1 CHOP-promoter luciferase, tunicamycin-induced, 15-18 h | AID 2732 | actives 3.8% (n = 220,000) | inhibition, % at 10 µM;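 active = compounds that reduced the stress-induced luciferase reporter signal by more than about 70% of percent inhibition, limit read from the data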;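 note: 0% = tunicamycin plus vehicle and 100% = wells without tunicamycin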
* marks the source's active call; other numbers are inactive results; / = no result given. Shown are actives, neighbours in structure and some others; about 5.6% of the full set was active somewhere.

SMILES | CHOP UPR activ | NR3A LBD binder | MPTP inh | UPR XBP1 act | aDG glyco act | CHOP inh
COc1ccc(-c2nc(-c3ccccn3)no2)cc1 | -10 | -1 | 0 | -5 | 0 | 101*
CCOc1ccc(S(=O)(=O)N2CCN(C(=O)c3cc(C4CC4)nn3-c3ccccc3)CC2)cc1 | 1 | 1 | -2 | -2 | 0 | /
COc1ccccc1OCC(O)COC(N)=O (stereo not given) | 1 | 13* | 0 | -5 | 0 | 15
COC(=O)[C@H](CCSC)NC(=O)Nc1ccc(C)cc1 | 2 | 11* | 0 | 2 | 0 | 20
O=C(N/N=C/C=C\c1ccccc1[N+](=O)[O-])c1cc(-c2ccccc2)nc2ccccc12 | 1 | 10* | 8 | -2 | 0 | 33
Cc1ccc2nc(NC(=O)/C=C/c3ccc4c(c3)OCO4)sc2c1 | 12 | 36* | 1 | 7 | -1 | -6
Cc1ccc(C)c(CSC2=NCCN2S(=O)(=O)c2ccccc2)c1 | 1 | -6 | 0 | -7 | 0 | /
COc1ccc(-c2nn(-c3ccccc3)cc2C(=O)OCC(=O)c2ccc(C)c([N+](=O)[O-])c2)cc1 | 13 | 2 | 2 | 3 | 2 | 87*
O=C1C2C(c3cccc(/C=C/c4ccccc4)c3)CC=CC2C(c2ccc(C(F)(F)F)cc2)N1Cc1ccccc1 (stereo not given) | 1 | 0 | -1 | 0 | 0 | -2
O=C(NCc1ccco1)c1cc(-c2ccccc2)on1 | 5 | 11* | 1 | 1 | 0 | -3
COc1cccc(/C=N/n2c(CO)nc3ccccc32)c1OC | 2 | -3 | 1 | 3 | 0 | 24
CCOc1ccc(C(=O)OCC(=O)N2CCCC2)cc1OCC | 2 | -1 | -1 | 0 | 0 | /
CCN(CC)S(=O)(=O)c1ccc(/C=C/C(=O)Nc2cccc(F)c2)cc1 | 3 | 7 | 40 | -2 | 0 | 25
Cn1ccnc1COc1ccc(C=O)cc1 | 2 | 1 | -2 | -3 | 0 | /
O=c1[nH][nH]c(-c2ccccc2)c1C=Nc1ccc(OC(F)(F)F)cc1 | 0 | 0 | 2 | -3 | 0 | 20
Cc1ccn2cc(-c3ccc(NC(=O)c4ccco4)cc3)nc2c1 | -1 | 29* | -1 | -1 | 0 | -8
Clc1ccc(Nc2ccc(-n3ccnc3)nn2)cc1Cl | 7 | 19* | -5 | 11 | 0 | 22
CC(C)OC(=O)c1ccc(NC(=O)Cn2c(-c3nonc3N)nc3ccccc32)cc1 | 2 | 19* | 2 | 0 | 0 | -17
O=C(NCCN1CCOCC1)c1ccc(NS(=O)(=O)c2ccccc2)cc1 | 0 | 0 | -1 | -4 | 0 | /
Cc1ccc(NC(=O)Nc2ccc(Cl)c(Cl)c2)nc1 | 6 | 12* | -1 | 13 | 0 | /
CN1C(=O)c2ccc(NC(=O)c3cccc4ccccc34)cc2C1=O | 2 | 18* | 0 | -1 | 0 | /
O=[N+]([O-])c1cccc(Cl)c1NCCNc1ncc(C(F)(F)F)cc1Cl | 0 | -6 | 2 | 2 | 0 | 79*
Cc1ccc(NC(=O)COc2ccc3c(c2)OCO3)c(Cl)c1 | 6 | 0 | -1 | 0 | 0 | /
CC(C)NC[C@H](O)COc1ccc(CC(N)=O)cc1 | 0 | 1 | / | -5 | 0 | -10
CCc1nn(CC(=O)NCCCN2CCOCC2)c(=O)c2cc3c(OC)cccc3n12 | / | 0 | 0 | / | 0 | /
SMILES | CHOP UPR activ | NR3A LBD binder | MPTP inh | UPR XBP1 act | aDG glyco act | CHOP inh
CC(=O)OC[C@H]1O[C@@H](Oc2cc3ccc(=O)oc3cc2OC(C)=O)[C@H](OC(C)=O)[C@@H](OC(C)=O)[C@@H]1OC(C)=O | / | -3 | 0 | / | 0 | /
COCCNC(=O)C(c1ccc(C)o1)N(C(=O)C(=O)NC1CCCCC1)c1ccc(F)cc1 (stereo not given) | 3 | -1 | 1 | 3 | 0 | -2
CC(O)C(NS(=O)(=O)c1ccc(Cl)cc1)C(=O)OCC(=O)c1ccc2c(c1)NC(=O)CO2 (stereo not given) | / | 1 | 1 | / | 0 | /
COc1ccc2nc(NC(=O)CSc3nnnn3C3CCCCC3)sc2c1 | 0 | -3 | 3 | 0 | 0 | 1
Cc1noc(C)c1S(=O)(=O)Nc1ccc(C(=O)Nc2ccc(OC(F)(F)F)cc2)cc1 | 1 | 12* | 1 | -5 | 0 | /
COc1ccc(C(=O)Nc2ccc3cn[nH]c3c2)c(OC)c1 | 4 | 1 | 1 | 0 | 1 | -18
O=C(CSCc1ccc(Br)cc1)NC1CC1 | 3 | -1 | -1 | -4 | 0 | 9
O=C(Nc1ccc(-c2noc(COc3ccccc3Cl)n2)cc1)c1ccco1 | 2 | 13* | 0 | -1 | 2 | -31
O=C(Nc1ccc(N2CCOCC2)c(Cl)c1)c1ccccc1Cl | 7 | 19* | 0 | 1 | 0 | 2
O=C(CSc1ccccn1)Nc1ccc(NC(=O)CSc2ccccn2)cc1 | -1 | -1 | 1 | -1 | 0 | 59
CC1CCCC(NC(=O)C2COc3ccccc3O2)C1C (stereo not given) | 0 | 1 | -1 | 0 | 0 | /
O=C(Nc1nnc(SCc2ccc(F)cc2)s1)c1ccc2ncsc2c1 | / | 1 | 2 | / | 1 | 73*
Cc1cccc(C(=O)Nc2ccc(C(=O)N/N=C/c3ccc4c(c3)OCO4)cc2)c1 | 0 | 24* | 1 | -1 | 0 | /
CCN=C1S/C(=C\c2ccc(O)c(OCC)c2)C(=O)N1CC | 2 | -1 | 0 | 16 | 0 | 42
COc1cccc(-c2ccc(NC(=O)C3CCCN(Cc4nccn4C)C3)cc2)c1 (stereo not given) | 4 | 1 | 0 | -2 | 0 | /
NS(=O)(=O)c1ccc(NC(=O)c2ccc(CNS(=O)(=O)c3cc(C(F)(F)F)ccc3Cl)cc2)cc1 | 0 | 30* | 4 | 1 | 0 | 7
Cc1cccc(-c2cc3c(N=O)c4ccccc4c-3n[nH]2)c1 | 0 | 2 | 28 | 2 | 0 | 85*
Cc1ccc(S(=O)(=O)Nc2c(C)cc(C)nc2Cl)cc1 | 1 | 3 | 0 | -4 | 0 | /
COC(=O)c1ccc(NC(=O)Nc2ccc(OC)c(OC)c2)cc1 | 10 | 21* | 15 | 4 | 1 | -23
Cn1c(=O)[nH]c(=O)c2c1nc(N1CCCCCC1)n2CCCSc1nc2ccccc2o1 | 2 | -3 | 4 | 11 | 0 | 95*
N#CCC(=O)Nc1ccc(C(=O)OCC(=O)N2CCN(C(=O)c3ccco3)CC2)cc1 | -1 | 0 | 0 | 0 | 1 | /
O=C(COc1ccc(S(=O)(=O)N2CCOCC2)cc1)N1CCOCC1 | 0 | -1 | 0 | -2 | 0 | /
COc1ccc(C(=O)NC(=S)Nc2ccc(N3CCOCC3)c(Cl)c2)cc1[N+](=O)[O-] | 5 | -2 | 2 | -2 | 1 | 7
Cc1ccc(C)c(S(=O)(=O)N2CCCCC2CCNC(=O)C(=O)NCc2ccco2)c1 (stereo not given) | 2 | 3 | 0 | -1 | 0 | /
